Only some compounds are listed: those with a hit (about 2.7% of all), similar ones and a draw of the others.
HNF4A DNA FP: change in binding of human HNF4 alpha to DNA; HNF4a-FITC DNA binding, fluorescence polarization, 1 h; activity change, % at 10 µM; 0.3% of 360,000 active; AID 1224865; in the data active means activity change above about 30%, passing the limit was not always enough
PP1 inh: PP1-alpha (human) inhibition in PP5 counter-screen; purified PP1alpha, OMFP fluorescence; 0.9% of 320,000 active; inhibition, % at 6.7 µM;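 active means inhibition above the mean inhibition of all tested compounds plus 3 SD, computed separately for each screening campaign, cut at about 15% in these data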
TPT1 inh: inhibitors of Candida albicans tRNA 2'-phosphotransferase TPT1 | 0.81% of 300,000 active | recombinant caTPT1, FP RNA substrate dephosphorylation | inhibition, % at 5 µM;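 active means inhibition above the mean of all tested compounds plus 3 SD, set per screening campaign, cut at about 24% in these data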;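 further: plate controls were DMSO alone for no effect and ferristatin control at 100 nM for full effect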
Rpn11 inh: Rpn11 (human) deubiquitinase inhibition. O00487. human 26S proteasome, Ub4-pepOG fluorescence polarization; 20S core pre-blocked with epoxomicin. inhibition, % at 20 µM. 0.59% of 360,000 active. AID 588493;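 active means inhibition at 20 µM, scaled to each plate's controls, above about 33%, limit read from the data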
Target sequence (O00487 whole entry, looked up): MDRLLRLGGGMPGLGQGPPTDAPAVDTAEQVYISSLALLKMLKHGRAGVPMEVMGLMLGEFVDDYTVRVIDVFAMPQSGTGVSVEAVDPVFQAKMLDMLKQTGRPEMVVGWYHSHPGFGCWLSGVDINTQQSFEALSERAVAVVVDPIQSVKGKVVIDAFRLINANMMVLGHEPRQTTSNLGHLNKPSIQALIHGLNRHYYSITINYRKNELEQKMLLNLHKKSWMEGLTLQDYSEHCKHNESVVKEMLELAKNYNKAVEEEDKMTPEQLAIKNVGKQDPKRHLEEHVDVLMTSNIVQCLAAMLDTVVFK
CSN deneddyl inh: CSN deneddylation inhibition; inhibition, % at 12.5 µM; Purified CSN, SCF-Nedd8-OG deneddylation, fluorescence polarization; 0.38% of 360,000 active; Q92905;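 active means pattern-corrected inhibition above about 35%, with an unprinted fluorescence ratio check between 0.5 and 1.5, limit read from the data, passing the limit was not always enough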;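 further: 0% = enzyme with substrate and 100% = substrate without enzyme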
Target sequence (Q92905 whole entry, looked up, one chain of several): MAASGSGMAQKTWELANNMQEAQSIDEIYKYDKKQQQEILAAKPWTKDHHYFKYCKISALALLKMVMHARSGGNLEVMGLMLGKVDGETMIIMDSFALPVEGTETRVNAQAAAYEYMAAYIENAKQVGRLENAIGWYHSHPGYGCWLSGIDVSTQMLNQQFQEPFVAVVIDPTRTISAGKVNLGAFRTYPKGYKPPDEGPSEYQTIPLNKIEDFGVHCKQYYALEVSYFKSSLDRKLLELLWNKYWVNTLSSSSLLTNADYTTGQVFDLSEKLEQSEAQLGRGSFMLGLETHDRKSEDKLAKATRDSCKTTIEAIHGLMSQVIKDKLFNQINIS
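Material: human Csn5 produced in HEK293T cells; Input: enzyme 0.24 nM; Reagent: SCFSkp2-Nedd8OG substrate at 10 nM final; Dosing: 12.5 µM compound; Incubation: 90 min reaction at room temperature; Detection: fluorescence polarization of the substrate; Evaluation: % inhibition of substrate cleavage by Csn5; Control set: substrate-only high control, full reaction low control.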
NadD block: blocks S. aureus nicotinate mononucleotide adenylyltransferase; purified NadD enzyme, colorimetric absorbance read-out; inhibition, % at 20 µM; 0.78% of 360,000 active; AID 602399; in the data active means inhibition above about 26%
The depositor's hits bear a star; . = not tested or not shown; + = active, no number; ! = a repeat was not active.

SMILES	HNF4A DNA FP	PP1 inh	TPT1 inh	Rpn11 inh	CSN deneddyl inh	NadD block
CC1Cc2ccccc2N1S(=O)(=O)c1cccs1 (centres undefined)	114.7*	0.0	4.1	.	57.5*	-5.9
Cc1cc(NC(=S)N(Cc2ccc(Cl)cc2)Cc2ccc(C(=O)O)cc2)ccc1Cl	12.9	15.9*	0.4	1.3	5.2	17.5
CCCc1nnc(NC(=O)Nc2ccc(OC)cc2)s1	-1.1	2.9	1.9	1.8	-0.6	-3.5
Cc1nn(-c2ccccc2)c(Cl)c1/C=C1\C(=O)N(C)C(=S)N1C	1.3	-0.3	2.6	1.1	11.9	-3.0
Cc1cc(N2C(=O)C(O)=C(C(=O)c3cccs3)C2c2cccc(Br)c2)no1 (centres undefined)	-0.4	5.0	-3.6	1.8	-6.5	-1.5
O=C(NCc1ccco1)Nc1cccc(-c2ccccc2)c1	-1.1	.	.	1.2	2.7	0.3
COc1ccc(S(=O)(=O)NCC2CCCN(C(=O)CCC(F)(F)F)C2)cc1 (centres undefined)	-3.9	-2.3	-6.9	1.8	0.8	3.1
C#CCOCCOCCOCCNc1nc(N2CCN(C(=O)C(Cc3ccc(O)cc3)n3cc(C(N)CC(C)C)nn3)CC2)nc(N2CCN(C(=O)C(Cc3cc4ccccc4[nH]3)n3cc(C(N)Cc4ccc(O)cc4)nn3)CC2)n1 (centres undefined)	.	16.9*	0.3	.	.	.
O=C(O)c1cc(-c2ccc(/C=c3\sc4nc5ccc(Br)cc5n4c3=O)o2)ccc1Cl	.	11.0	71.2*	.	.	.
Cc1c(NC2=NC3(CCCCC3)Cc3ccccc32)c(=O)n(-c2ccccc2)n1C	-1.7	1.1	3.5	1.2	0.9	-2.7
C/C(=C\c1ccc2c(c1)OCO2)C1Nc2cccc3cccc(c23)N1	-0.6	2.8	.	-0.3	-1.5	32.6*
CC(C)C[C@@H](CN1CCC[C@@H]1CN1C(=S)NC[C@@H]1Cc1ccccc1)N1C[C@H](Cc2ccc(O)cc2)N(CC2CCCCC2)C1=S	1.4	.	.	5.3	-7.6	-2.3
CC(Sc1ccccc1)C(=O)NCCc1ccccc1 (centres undefined)	-2.1	-0.7	-4.5	3.6	50.5*	-1.1
COc1ccc2nc(N(Cc3ccccc3)C(=O)CCNC(C)=O)sc2c1	2.2	0.6	0.7	5.5	4.0	0.6
COc1ccc2c(c1)CCc1sc(NC(=O)c3ccco3)nc1-2	0.5	-2.4	1.9	-7.3	1.1	2.5
COc1cc(/C=C/C(=O)OCC(=O)Nc2nnc(-c3ccccc3)o2)cc(OC)c1OC	-0.1	6.8	1.7	-1.8	2.6	16.6
Cc1ccc(-c2nn(-c3ccccc3)cc2/C=C(\C#N)c2cccc(C#N)c2)o1	3.5	-0.1	-0.2	5.6	3.4	0.2
Cc1ccc(S(C)(=O)=O)cc1C(=O)OCC(=O)N1CCCC1=O	-2.8	.	.	-2.7	-5.0	1.0
O=C(Nc1ccc2c(c1)OCCO2)C1CCC1	68.4*	-2.4	0.1	-4.1	-8.3	-13.1
Cc1cc(C2=NNC(=NCCc3ccccc3)SC2)c(C)n1-c1c(C)n(C)n(-c2ccccc2)c1=O	4.5	18.8*	-0.5	13.1	6.0	20.2
Cc1cccc(OCCCN2C(=O)C(=O)c3cc(C)ccc32)c1	-0.4	15.9*	2.1	6.3	-1.4	-4.4
COCCCN=C1NN=C(c2cc(C)n(Cc3ccccc3Cl)c2C)CS1	1.8	15.4*	6.9	11.6	1.1	9.5
O=C(O)/C=C/c1cn(-c2ccccc2)nc1-c1cccc([N+](=O)[O-])c1	-3.1	2.1	-0.2	-1.1	-2.7	-5.3
COc1ccc2c(c1)c(=O)oc1cc(OCC(=O)N3CCc4ccccc4C3)ccc12	-30.1	7.9	0.7	.	30.8	33.1*
CCCc1nc2sc3c(SCC(=O)NCc4ccco4)ncnc3c2c2c1CCC2	-32.0	9.9	5.4	4.0	28.6	33.9*
SMILES	HNF4A DNA FP	PP1 inh	TPT1 inh	Rpn11 inh	CSN deneddyl inh	NadD block
Cc1ccc(-c2nc(N3CCN(C)CC3)c3ccccc3n2)cc1	-0.6	0.4	-0.7	4.1	2.8	-7.4
CCOc1ccc(-c2ccc(/C=C3/C(=N)N4C=CSC4=NC3=O)o2)c([N+](=O)[O-])c1	10.3	-1.4	9.9	24.3	-0.8	26.8
CCOCC(=O)Nc1nc2ccc(C)cc2s1	-2.4	0.6	-2.8	-4.4	-1.7	-6.3
COc1ccccc1C(=O)NNC(=O)CCCN1C(=O)/C(=C/c2cccs2)SC1=S	39.8*	-4.2	-1.4	.	32.9	10.0
COc1ccc(C)cc1NC(=O)CN1CCN(S(=O)(=O)c2ccc3ccccc3c2)CC1	-0.3	10.5	.	2.2	-1.0	7.7
O=[N+]([O-])c1cccc(N=Cc2ccccc2)c1	4.0	.	.	1.4	1.8	-3.5
COc1ccc(/C=C2\N=C(C(C)(C)C)OC2=O)c(OC)c1	-1.0	-2.6	1.4	-0.3	-0.8	0.4
C=CCN1C(=O)c2ccc(C(=O)N3CCN(S(=O)(=O)c4cccc([N+](=O)[O-])c4)CC3)cc2C1=O	-1.3	-4.4	.	-3.0	-6.0	0.0
CC(=O)Nc1cccc(-c2ccnc3c2CC(C)(C(=O)NCc2cccs2)O3)c1 (centres undefined)	1.3	.	.	-1.2	-0.5	-2.4
Cc1ccc(C(=O)Oc2oc(-c3ccccc3)nc2C=Nc2ccc(N(C)C)cc2)cc1	2.3	7.2	20.7	.	46.6*	7.9
Cc1cccc(CNc2ccc(C(CC(N)=O)NC(=O)Cc3cccc4ccccc34)cc2[N+](=O)[O-])c1 (centres undefined)	5.8	17.1*	5.3	21.4	1.4	3.9
NC1(C#Cc2ccc3oc(=O)c(-n4cc(-c5ccsc5)nn4)cc3c2)CCCCC1	1.9	2.3	.	44.4*	10.7	18.7
O=C(N/N=C/c1ccc2c(c1)OCO2)c1ccc2c(c1)OCCO2	1.2	-1.4	0.3	-7.0	4.7	2.2
O=C(c1ccc(-c2cc3ccccc3oc2=O)cc1)N1CCN(c2ccc(Cl)cc2[N+](=O)[O-])CC1	-2.7	16.3*	2.2	5.2	-17.1	2.6
CCOc1ccc(-c2c(C#N)c(N)nc3sc(C(=O)c4ccccc4)c(N)c23)cc1	39.9*	2.1	2.4	6.4	17.7	21.6
CCOCCN1CCN(C2c3ccccc3CSc3ccccc32)CC1 (centres undefined)	2.7	2.6	-2.8	-5.6	0.2	-13.4
CCOC(=O)c1cc(-c2ccccc2)sc1NC(=O)COC(=O)c1ccc(Cl)c(S(N)(=O)=O)c1	-2.7	-5.4	-4.0	2.8	1.2	41.9*
O=C(C1=C(O)C(=O)N(CCCN2CCOCC2)C1c1ccc(Cl)cc1)c1cc2ccccc2o1 (centres undefined)	.	16.5*	2.4	.	.	.
CCOc1ccc(-c2noc([C@@H]3O[C@H](CO)[C@@H](O)[C@H]3O)n2)cc1	1.6	.	.	-2.8	-1.9	2.5
CC(=O)Nc1cc(-c2cccc(C(=O)NCCN(C)C)c2)cn2c(-c3ccc(C(C)=O)cc3)cnc12	3.3	.	.	-2.8	4.3	0.6
CCN(CC)C(=O)C1=C(C)N(Cc2ccc(C(C)(C)C)cc2)C(=O)C(CC(=O)NC(c2ccccc2)c2ccccc2)C1 (centres undefined)	5.1	.	.	3.0	+	7.8
Cc1ccc(-n2c(SCC(=O)Nc3ccc4c5c(cccc35)CC4)nc(O)cc2=O)cc1	2.1	15.7*	6.7	10.2	-4.0	3.3

Source: PubChem
